Screening data: PubChem BioAssay, several laboratories
CFTR F508del cor: CFTR F508del correction in bronchial cells | CFBE cells, YFP halide quenching; stimulated with forskolin plus potentiator P3; % fluorescence drop versus neutral controls | activity (quench increase), % at 7.58 µM | actives 0.36% (n = 350,000) | AID 720511;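 active = mean added fluorescence quench of at least 8% versus neutral control, with both replicates also reaching 8%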;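 also: cells transiently co-express mutant CFTR-F508del with the halide-sensitive YFP; corrector assay measuring rescue of mutant channel to the surface after 24 h compound exposure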
DNMT1 block: inhibitors of human DNMT1; actives 0.83% (n = 360,000); DNMT1 molecular beacon, Hinp1I cleavage, fluorescence; P26358; inhibition (reported as % activation of signal), % at 10 µM; in the data active = inhibition above about 50%
STEP block: blocks human striatal-enriched tyrosine phosphatase; P54829; actives 0.25% (n = 360,000); inhibition, % at 20 µM; recombinant STEP, OMFP fluorogenic substrate, fluorescence;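 active = inhibition at 20 µM, scaled per plate between control wells, above about 37%, limit read from the data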;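 also: 0% = DMSO with enzyme and substrate and 100% = substrate only without enzyme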
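Measure: Control-normalized % inhibition with plate pattern correction | Test system: STEP phosphatase, cell-free reaction | Medium: pH 6.0 Bis-Tris with DTT and Tween 20 | Technique: Fluorescence, 480/540 nm | Times: Reaction 20 min, ambient temperature | Doses: Single compound dose of 20 µM, 1% DMSO final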
Scp-1 inhibitor: blocks human Scp-1 phosphatase activity; inhibition, % at 20 µM; Q9GZU7; actives 0.88% (n = 340,000); Recombinant Scp1, phosphopeptide, malachite green phosphate absorbance;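 active = inhibition above about 50% at 20 µM, limit read from the data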;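 also: plate controls were DMSO wells with enzyme for no effect and wells lacking enzyme for full effect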
Target sequence (Q9GZU7 76-261 limits assumed): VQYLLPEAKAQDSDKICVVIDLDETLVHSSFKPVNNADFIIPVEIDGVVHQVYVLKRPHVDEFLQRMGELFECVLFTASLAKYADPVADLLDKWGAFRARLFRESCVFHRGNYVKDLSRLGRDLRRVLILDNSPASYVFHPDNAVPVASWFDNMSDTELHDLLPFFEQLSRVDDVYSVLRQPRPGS
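Test system – truncated SCP-1 phosphatase (76-261aa) · Reagent – Phosphorylated 17-residue peptide substrate · Incubation – 45 min room-temperature reaction, 5 min colour, 30 min stabiliser · Detection – colorimetric phosphate reagent with accelerator and stabiliser, absorbance at 630 nm · Measure – % inhibition at 20 µM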
LMPTP block: LMPTP (human) inhibition; actives 0.22% (n = 360,000); P24666; recombinant LMPTP-A, OMFP fluorogenic substrate, fluorescence intensity; inhibition, % at 20 µM;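 active = compounds that cut the enzyme signal by at least half of the control window in the single-dose screen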;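 also: plate controls were DMSO wells with enzyme plus substrate for no effect and substrate without enzyme for full effect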
Target sequence (P24666 whole entry, looked up): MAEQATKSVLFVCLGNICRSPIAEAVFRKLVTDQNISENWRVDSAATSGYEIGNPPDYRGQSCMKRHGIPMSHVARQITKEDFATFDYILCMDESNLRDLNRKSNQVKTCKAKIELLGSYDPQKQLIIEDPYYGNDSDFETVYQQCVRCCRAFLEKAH
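Assay system: LMPTP-A enzyme. Input: 0.625 nM LMPTP-A final. Probe or stimulus: 400 µM OMFP. Compound dosing: single 20 µM dose. Schedule: 50 min dark incubation at room temperature. Detection: fluorescence intensity of OMFP turnover product. Read-out: percent inhibition versus substrate-only and uninhibited controls. Benchmarks: no-enzyme low control, uninhibited high control.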
SUMO1-SIM PPI: alters human SUMO1 binding to SIM partners | inhibition, % at 20 µM | SUMO1 binding to a labelled peptide, TR-FRET, 1 h | P63165 | actives 0.33% (n = 360,000) | AID 602429; in the data active = inhibition above about 37%
Target sequence (P63165 whole entry, looked up): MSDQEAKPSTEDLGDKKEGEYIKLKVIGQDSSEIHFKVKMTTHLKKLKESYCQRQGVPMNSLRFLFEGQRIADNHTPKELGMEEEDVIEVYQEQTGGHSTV
Beacon interf DR: shows spectral interference in the DNMT1 beacon assay; IC50, µM; shares compounds with DNMT1 block; molecular beacon fluorescence, spectral interference counter-screen; 200 tested, under 10 active; AID 602382; call rule not given here
DNMT1 confirm: DNMT1 inhibition confirmation, single concentration; shares compounds with DNMT1 block; DNMT1 molecular beacon HinP1I cleavage, fluorescence; inhibition, % at 10 µM; actives 8% (n = 2,300); AID 602385;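 active = average inhibition of at least 30% in the single-concentration confirmation test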
DNMT1 interf: beacon fluorescence artifact counter-screen. shares compounds with DNMT1 block. DNMT1 molecular beacon spectral interference counterscreen, fluorescence 485/520. activation (fluorescence interference), % at 10 µM. actives 1% (n = 2,300);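 active = activation of at least 30% at 10 µM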;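 also: DNMT1 catalytic domain with a HinP1I cleavage step and a FAM/dabcyl DNA beacon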
* marks the source's active call; other numbers are inactive results; / = no result shown. This is a sample that favours compounds with a hit; in the whole collection about 1.6% have one here.

SMILES | CFTR F508del cor | DNMT1 block | STEP block | Scp-1 inhibitor | LMPTP block | SUMO1-SIM PPI | DNMT1 confirm | DNMT1 interf | others
COc1ccccc1CCNC(=O)c1cc(-c2ccncc2)nc2ccc(Br)cc12 | 1.5 | 50.2* | 8.7 | 12.1 | 13.5 | -9.8 | 1.2 | -1.0
COc1ccc(NC(=O)CSc2nc3ccccc3c3nc4ccccc4n23)cc1 | 6.3 | 58.0* | 0.6 | 3.2 | 0.6 | -1.3 | 4.6 | -6.9
O=C(NC1CCCCC1)N1CC(=O)N2[C@@H](CO)[C@@H](c3ccc(-c4ccccc4)cc3)[C@@H]2C1 | -2.2 | / | / | / | / | / | / | /
O=C(Nc1cccc(Cl)c1)c1cc2c(=O)n3ccccc3nc2s1 | 1.6 | 62.3* | 1.9 | -8.0 | 23.6 | 6.3 | 7.3 | 17.8
CCc1ccc(NC(=O)Cn2c(=O)c3cccn3c3ccccc32)cc1 | -0.7 | 54.8* | 3.1 | -6.5 | 1.0 | -0.7 | 4.5 | 0.9
COc1ccc(CNC(=O)C2CCCN(S(=O)(=O)c3ccccc3)C2)cc1 (stereo not drawn) | 4.9 | 0.8 | 1.6 | -10.7 | 0.8 | 3.8 | / | /
CC(=O)NS(=O)(=O)c1ccc(NC(=O)c2cc3c(=O)n4ccccc4nc3s2)cc1 | 4.7 | 3.7 | 1.1 | 4.7 | 0.8 | -4.5 | / | /
O=C(C[C@@H]1C[C@@H]2c3cc(NS(=O)(=O)c4ccccc4)ccc3O[C@@H]2[C@@H](CO)O1)NCC1CC1 | -1.3 | / | / | / | / | / | / | /
COc1cc(C)cc(C(=O)O)c1C1=C(O)c2cccc(O)c2C(=O)C1=O | -2.9 | 66.4* | 6.4 | 47.4 | 3.6 | 6.9 | 17.2 | -2.0
CCOc1ccccc1NC(=O)C(OC(=O)C1CC1)c1ccccc1 (stereo not drawn) | -2.7 | 3.2 | 0.3 | -5.2 | 5.5 | 2.0 | / | /
C[C@@H]1CN([C@@H](C)CO)C(=O)c2cccc(NC(=O)C3CCOCC3)c2O[C@H]1CN(C)C | 1.8 | / | / | / | / | / | / | /
O=C(CCCCn1c(=O)[nH]c2ccsc2c1=O)NCc1ccc2c(c1)OCO2 | -0.2 | -1.2 | -1.0 | -11.9 | 1.0 | -1.6 | / | /
O=C(COC(=O)c1ccc(CO)cc1)Nc1ccc2ccccc2c1 | -2.9 | -3.8 | 1.3 | -10.2 | 0.4 | -1.0 | / | /
O=C(Nc1nc(-c2ccco2)c(-c2ccco2)s1)c1c(F)cccc1Cl | 0.8 | 69.7* | 1.2 | -8.6 | 5.3 | 5.5 | 6.2 | 21.9
CSc1n[nH]c(NCc2ccc(Cl)cc2)n1 | / | 2.0 | 0.4 | -6.8 | -1.0 | 2.5 | / | /
O=C(Nc1cccc(F)c1)N1CCCCN2[C@H](C1)[C@@H](c1ccc(-c3ccncc3)cc1)[C@@H]2CO | -0.1 | / | / | / | / | / | / | /
CCCCN(C(=O)c1cccc(-n2cccc2)c1)c1c(N)n(CCC)c(=O)[nH]c1=O | -1.8 | 62.4* | 7.8 | 69.8* | 4.4 | 12.9 | 4.6 | 6.3
CNC[C@H]1Oc2ccc(N(C)C)cc2C(=O)N([C@H](C)CO)C[C@H]1C | 1.2 | / | / | / | / | / | / | /
CCN(CC)C(=O)CC(c1cc(OC)c(OC)c(OC)c1)c1c(OC)cc(OC)c2c(-c3ccccc3)cc(=O)oc12 (stereo not drawn) | 2.1 | 83.8* | 2.8 | 71.1* | 17.5 | -6.3 | 8.2 | 5.7
Cc1ccc(C(=O)Nc2ccc(C)c(S(=O)(=O)Nc3ccccc3Cl)c2)s1 | 2.1 | 1.8 | 0.7 | -10.7 | 3.4 | 25.8 | / | /
Cc1cc(NC(=O)c2cc(C3CC3)on2)no1 | -0.2 | 55.9* | -0.5 | -1.2 | -0.4 | 3.6 | 0.8 | -0.6
COCCN(C(=O)C1CC(=O)N(Cc2ccc(C)cc2)C1)c1c(N)n(CC(C)C)c(=O)[nH]c1=O (stereo not drawn) | -4.0 | -1.8 | -2.9 | -0.1 | 0.6 | 0.6 | / | /
CSc1sc(-c2n[nH]c(=S)n2C)c2c1C=CCC2 | 0.7 | 65.5* | -0.3 | 4.0 | 50.4* | 9.0 | -1.6 | -6.5
